# From PubChem
# OXTR potentiate – potentiates the human oxytocin receptor response. P30559. CHO-OTR cells, Fluo-8 calcium fluorescence, potentiator mode; 0% = oxytocin EC15, 100% = EC100. activation, % at 3 µM. 320,000 compounds, 0.061% hits;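 active means activation above that plate's cutoff, the mean activation of tested compounds plus 3 SD, cut at about 6.6% in these data, passing the limit was not always enough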;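 further: 100% uses oxytocin at 75 nM as the full agonist control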
# Target sequence (P30559 whole entry, looked up): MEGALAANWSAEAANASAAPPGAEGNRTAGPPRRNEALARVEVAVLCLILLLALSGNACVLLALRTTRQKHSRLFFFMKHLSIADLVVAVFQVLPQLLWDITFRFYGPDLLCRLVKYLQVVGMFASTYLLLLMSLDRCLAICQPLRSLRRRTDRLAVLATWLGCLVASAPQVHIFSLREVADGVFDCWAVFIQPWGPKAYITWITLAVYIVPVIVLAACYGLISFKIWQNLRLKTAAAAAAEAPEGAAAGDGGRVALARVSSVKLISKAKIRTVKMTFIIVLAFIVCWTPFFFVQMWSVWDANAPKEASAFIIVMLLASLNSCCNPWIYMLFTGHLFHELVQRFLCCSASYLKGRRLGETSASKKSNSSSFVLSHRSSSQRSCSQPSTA
#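 Assay system: CHO-OTR cells, human receptor / Also added: oxytocin at about EC15, sub-maximal agonist stimulus / Dosing: single dose, 3.0 µM nominal final compound concentration / Incubation: 6 min pre-incubation, 100 s read / Technique: Fluo-8 calcium dye fluorescence / Read-out: % activation vs EC15 and EC100 oxytocin / Benchmarks: EC15 oxytocin low, 75 nM oxytocin high / Replicates: singlicate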
# TAAR1 antag – antagonists of human TAAR1. Q96RJ0. CHO RD-HGA16 TAAR1, Fluo-8 calcium fluorescence, antagonist. inhibition, % at 3 µM. 360,000 compounds, 1.5% hits. AID 624466;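 active means inhibition above a per-plate cutoff, the mean inhibition of test compounds on that plate plus 3 SD, cut at about 49% in these data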;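 further: 0% = DMSO plus EC80 beta-PEA response and 100% = DMSO alone without agonist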
# Target sequence (Q96RJ0 whole entry, looked up): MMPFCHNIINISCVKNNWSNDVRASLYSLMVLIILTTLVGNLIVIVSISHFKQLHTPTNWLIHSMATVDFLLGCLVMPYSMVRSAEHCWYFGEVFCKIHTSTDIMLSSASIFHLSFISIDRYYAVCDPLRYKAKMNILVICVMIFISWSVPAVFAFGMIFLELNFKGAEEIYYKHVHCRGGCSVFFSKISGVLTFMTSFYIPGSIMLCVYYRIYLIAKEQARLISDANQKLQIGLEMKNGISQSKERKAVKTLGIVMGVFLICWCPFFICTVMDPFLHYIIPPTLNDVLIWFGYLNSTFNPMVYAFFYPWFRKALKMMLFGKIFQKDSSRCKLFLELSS
#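 Test system – hTAAR1-expressing CHO RD-HGA16 cells, Gα16-coupled · Reagent – β-PEA at EC80 concentration, post-compound challenge · Compound dosing – 3 µM, single point · Timing – 140 s kinetic read after compound, 140 s after agonist · Detection – Fluo-8 intracellular calcium dye fluorescence, real-time kinetic reads · Control set – DMSO and EC80 PEA controls · Repeats – n of 1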
# TAAR1 ag – agonists of human TAAR1 | 360,000 compounds, 0.99% hits | activation, % at 3 µM | AID 624467 | CHO RD-HGA16 TAAR1, Fluo-8 calcium fluorescence; vehicle wells 0%, saturating PEA agonist 100% | Q96RJ0;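 active means activation above the mean activation of all test compounds in the run plus 3 SD, cut at about 38% in these data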
#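 Test system: RD-HGA16 (CHO) cells co-expressing Gα16 and hTAAR1 | Doses: Single dose, 3 µM | Schedule: 17-24 h seeding, 75 min 37 °C dye, 30 min RT | Evaluation: % activation from peak over basal fluorescence ratio, DMSO-to-PEA scaled | Technique: Kinetic Fluo-8 calcium fluorescence | Benchmarks: Low control DMSO, high control PEA (EC100)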
# V1R ag counter – activates human V1a receptor in oxytocin agonist counter-screen; CHO-V1R cells, Fluo-8 calcium fluorescence, agonist mode; 0% DMSO, 100% 3 nM vasopressin; 320,000 compounds, 0.25% hits; P37288; activation, % at 3 µM;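 active means activation above the mean activation of all tested compounds plus 3 SD, per screening run, cut at about 20% in these data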;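 further: signal is peak over basal fluorescence ratio across a 100 second FLIPR read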
# OXTR ag – activates the human oxytocin receptor. AID 2435. P30559. 320,000 compounds, 0.32% hits. CHO-OTR cells, Fluo-8 calcium fluorescence; normalized: DMSO 0%, oxytocin 100%. activation, % at 3 µM;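 active means activation above the mean of all tested compounds plus 3 SD, cutoff set per screening run, cut at about 20% in these data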;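 further: peak over basal fluorescence ratio from a 100 s FLIPR kinetic read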
# The depositor's hits bear a star; / = no result given. Sampled rows, rich in hits. Any-hit rate of the full collection: about 2.3%.
SMILES,OXTR potentiate,TAAR1 antag,TAAR1 ag,V1R ag counter,OXTR ag
NC(=S)Cc1ccc(Cl)cc1Cl,-8.7,11.0,-0.4,2.0,-0.8
Cc1ccc(S(=O)(=O)N(C)C)cc1NC(=O)COc1ccccc1C(=O)Nc1ccccc1,-13.6,54.8*,14.0,3.8,1.6
O=C(N/N=C/C(Br)=C\c1ccccc1)c1ccc2nc[nH]c2c1,-5.5,54.3*,9.4,0.4,-1.7
COc1ccc(COc2ccccc2C(=O)NCc2ccccc2)cc1F,-13.2,70.9*,10.2,6.5,3.1
Nc1[nH]c(C(=O)c2ccccc2)c(-c2ccccc2C(F)(F)F)c1C(=O)NCc1ccc(F)cc1,/,-22.0,1.1,/,/
O=c1c2ccccc2sc2ccc(C#CC3(O)CCCCC3)cc12,-7.9,33.3,6.6,-0.4,-1.1
COC(=O)[C@]12CCCCC=C1N(Cc1ccccc1)C(=O)[C@H](CC(=O)N1CCCC1)C2,/,55.7*,12.8,/,/
O=C1NC(c2ccccc2)C(C(=O)c2cccs2)C(O)(C(F)(F)F)N1 (stereo not drawn),-5.8,9.6,1.6,0.3,-0.2
CN(C)c1ccc(N=Nc2ccccc2C(=O)OCC(=O)N(C)c2ccccc2)cc1,-17.8,62.4*,16.8,7.9,6.2
COc1ccccc1Cc1c(C(C)(C)C)nc2cc(C)c(Br)c(C)n12,/,-12.1,1.2,/,/
Cc1ccc(NC(=O)Cn2cccc2)cc1C,-1.8,11.6,7.6,-0.1,-0.9
Fc1ccc(CN2CCN(c3ncc(Cc4ccccc4)cn3)CC2)c(Cl)c1,/,-23.2,0.7,/,/
CC(=O)c1c(C)[nH]c(C(=O)OCCCCN2C(=O)c3ccccc3C2=O)c1C,-23.5,71.5*,20.6,12.1,19.4
OC(CNCCc1ccc(Cl)cc1)COc1ccc2ccccc2c1 (stereo not drawn),/,12.6,41.9*,/,/
COc1cc(/C=N/NC(=O)c2cccnc2)ccc1OC(=O)c1cc(OC)c(OC)c(OC)c1,-8.9,44.0,13.2,6.4,4.0
Cc1csc2c(N3CCN(C(=S)Nc4ccc(C(F)(F)F)cc4)CC3)ncnc12,-15.7,38.1,46.8*,5.9,11.5
Cc1ccccc1N1CCN(C(=S)c2ccc(-c3cccc([N+](=O)[O-])c3)o2)CC1,-9.0,-18.5,9.9,0.6,-1.0
COc1cccc(Nc2nc(C(N)CCc3ccccc3)cs2)n1 (stereo not drawn),/,22.4,45.0*,/,/
Cc1ccc(S(=O)(=O)n2nc(OC(=O)c3ccco3)cc2N)cc1,-11.7,-15.0,30.8,1.2,1.2
OC1(c2ccc(OC(F)F)cc2)CSC(=Nc2cccnc2)N1Cc1ccco1 (stereo not drawn),/,57.5*,10.2,/,/
O=C(Cn1nc(-c2ccccc2)c2ccccc2c1=O)NN1CCOCC1,-4.6,-20.1,0.1,-2.2,0.2
O=C(N/N=C\c1c(F)c(F)c(F)c(F)c1F)c1ccc(-c2ccccc2)cc1,2.4,-3.3,1.9,1.2,-0.2
CCC(=O)N(CCc1ccccc1)Cc1cc2cccc(C)c2[nH]c1=O,-16.1,5.8,11.4,1.9,-0.7
Nc1ncnc(N2CCc3ccccc32)c1[N+](=O)[O-],2.8,-27.0,3.2,-0.3,1.2
CCCc1ccc(C(C)NC(=S)NCc2ccc(F)cc2)cc1 (stereo not drawn),-17.2,69.6*,57.9*,21.4*,21.2*
SMILES,OXTR potentiate,TAAR1 antag,TAAR1 ag,V1R ag counter,OXTR ag
CCc1nc2c(OCC(=O)c3ccc(F)cc3)cccn2c1N(C)C(=O)c1ccccc1F,/,15.6,2.9,/,/
COc1cccc(S(=O)(=O)NCc2ccc(C(=O)Nc3cccc(Cl)c3)cc2)c1,-16.8,50.3*,9.1,4.9,4.2
O=C(Nc1ccc(Cl)cc1)Nc1cccnc1,-1.2,39.7,47.7*,9.7,9.0
Cc1ccc(C(C)(C)C)cc1S(=O)(=O)Nc1cccc(C(=O)N2CCN(c3ccccn3)CC2)c1,/,60.9*,15.2,/,/
COc1cccc(NC(=O)Nc2ccc3c(c2)N(C)C(=O)CS3)c1,-23.4,68.6*,22.8,4.7,3.8
OC(CNCCc1ccccc1)COc1ccc(OCC(O)CNCCc2ccccc2)cc1 (stereo not drawn),-10.6,0.2,13.3,0.9,1.5
COc1cc(/C=C/c2cccc[n+]2C)ccc1OCC(=O)Nc1cccc(Cl)c1,-10.6,6.0,1.3,1.1,-0.7
COc1ccc(NC(=O)c2cc(-c3cc(Cl)ccc3OC)n[nH]2)c(OC)c1,/,53.7*,2.3,/,/
OC(c1ccccc1)(c1ccccc1)C1CCN(CCCOc2ccc3c(c2)CCCC3)CC1,/,40.0,42.0*,/,/
Fc1cc(F)c2nc(Nc3nc4cc5c(cc4s3)OCO5)sc2c1,1.5,61.0*,2.7,-0.3,0.1
O=C(O)c1cccc2c1C(=O)c1ccc(-c3ccc(F)cc3OCc3ccccc3)cc1S2(=O)=O,0.1,/,/,-0.8,-0.6
O=C(Cc1cccc(NC(=O)C2CCCN(C(=O)C3CCC3)C2)c1)Nc1ccc(C(=O)N2CCCCC2)cc1 (stereo not drawn),/,-23.4,0.6,/,/
COc1ccccc1N1CCN(C(=O)c2oc3ccc(Br)cc3c2C)CC1,-6.9,-15.9,-0.6,0.8,-1.1
Cc1ccc(-n2cc(-c3ccccc3)c3c(N4CCOCC4)ncnc32)cc1,/,54.2*,6.3,/,/
NS(=O)(=O)c1ccc(CCNc2ccn3nc(-c4cccc(C(F)(F)F)c4)cc3n2)cc1,/,60.8*,21.5,/,/
COc1ccccc1N1CCN(C(=O)C2CCN(S(=O)(=O)c3ccc4c(c3)CC(C)N4C(=O)C3CC3)CC2)CC1 (stereo not drawn),-7.3,56.9*,13.0,12.3,5.3
O=C1c2cccc(OCC(=O)N3CCCc4ccccc43)c2CCN1Cc1ccc(F)cc1,-6.7,55.6*,17.0,4.8,4.3
COc1ccc2[nH]c3c(N4CCc5ccccc5C4)ncnc3c2c1,-16.5,36.1,10.5,9.3,7.3
C=CCn1c(SC(C)CC)nc(O)cc1=O (stereo not drawn),-31.7,6.1,25.8,30.3*,45.8*
Cc1c(-c2ccc(O)cc2)nc2nc(-c3ccccc3)c(-c3ccccc3)nn12,-12.9,/,/,279.5*,144.3*
